Runt-SMMHC FRET – blocks binding of human RUNX1 Runt domain to CBFb-SMMHC | inhibition, % at 20 µM | AID 1434 | Q01196+Q13951 | Cerulean-Runt/Venus-CBFb-SMMHC FRET ratio 530/480, 1 h | 0.74% of 220,000 active;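 active = mean inhibition across duplicate retests at 20 µM reaching about 50%, limit read from the data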;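 also: 0% = DMSO wells and 100% = wells with excess untagged CBFb-SMMHC; inhibitors lower the FRET ratio by blocking Runt binding to CBFb-SMMHC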
Runt-CBFb FRET – blocks binding of human RUNX1 Runt domain to CBFb; Q01196+Q13951; Cerulean-Runt/Venus-CBFb FRET ratio 530/480, 1 h; inhibition, % at 20 µM; 0.46% of 220,000 active;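 active = inhibition over about 50% at 20 µM in the single-dose screen, limit read from the data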;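 also: 0% = DMSO wells and 100% = excess unlabeled CBFb competitor control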
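test system = Cerulean-tagged RUNX1 Runt domain (FRET donor) fusion protein | reagent = Venus-CBFb binding partner, 100 nM | incubation = protein complex preformed 1 h, compound exposure 1 h, room temperature, dark | detection = FRET fluorescence | read-out basis = loss of energy transfer signal | controls = 5 µM unlabeled CBFb as full-inhibition high control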
TbHK1 inh – blocks Trypanosoma brucei hexokinase 1 activity. inhibition, % at 10 µM. 0.11% of 220,000 active. recombinant TbHK1, G6PDH-coupled NADH A340;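 active = inhibition of 50% or more in the single-dose primary screen; inactive = inhibition below 50%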
RanGTP-Impb inh – disruptors of Ran-importin-beta complex formation – biochemical, FRET, CFP-Ran, YFP-importin-beta, homogeneous, primary screen. inhibition, % (concentration not given with the values). 1.1% of 300,000 active. AID 2216. cell-free CFP-Ran/YFP-importin-beta FRET ratio;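 active = more than half of the replicate wells show a fall in the fluorescence ratio signal beyond about 16%, limit read from the data, passing the limit was not always enough; inconclusive = exactly half of the replicate wells pass the set limit; inactive = fewer than half of replicates pass the limit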;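 also: 0% = DMSO wells and 100% = Ran loaded with GDP instead of GTP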
Hck Nef HTS – inhibitors of human Hck kinase activated by Nef | 0.68% of 220,000 active | Recombinant Hck-YEEI plus Nef, Z-Lyte FRET kinase assay | AID 463187 | inhibition, % at 20 µM | P08631;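 active = Hck-Nef kinase inhibition above about 50%, limit read from the data; inactive = inhibition below that limit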;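 also: 0% = DMSO with Hck plus Nef and 100% = Hck alone without Nef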
Target sequence (P08631 whole entry, looked up): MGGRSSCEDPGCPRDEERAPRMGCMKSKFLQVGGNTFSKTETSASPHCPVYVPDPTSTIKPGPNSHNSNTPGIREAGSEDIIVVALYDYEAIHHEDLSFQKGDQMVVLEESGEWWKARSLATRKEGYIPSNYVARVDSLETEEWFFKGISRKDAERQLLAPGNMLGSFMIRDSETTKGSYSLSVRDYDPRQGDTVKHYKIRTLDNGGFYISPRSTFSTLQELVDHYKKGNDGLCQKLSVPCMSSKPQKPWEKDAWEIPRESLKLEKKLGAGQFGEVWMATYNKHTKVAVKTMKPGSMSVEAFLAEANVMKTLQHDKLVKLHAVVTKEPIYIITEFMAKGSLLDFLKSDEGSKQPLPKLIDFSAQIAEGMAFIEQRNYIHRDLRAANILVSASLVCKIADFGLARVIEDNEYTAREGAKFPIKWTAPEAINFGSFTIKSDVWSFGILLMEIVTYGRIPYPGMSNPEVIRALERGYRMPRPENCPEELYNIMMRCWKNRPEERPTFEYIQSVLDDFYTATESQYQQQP
p97 inhibitor – human p97 ATPase inhibition; P55072; inhibition, % at 8 µM; recombinant p97 ATPase, Kinase-Glo ATP luminescence, 3 h; 0.42% of 220,000 active; AID 1481; in the data active = inhibition above about 15%;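 also: 0% = DMSO vehicle and 100% = wells lacking enzyme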
YIC FRET counter – counter-screen for RanGTP-importin-beta inhibitors: YIC FRET probe; shares compounds with RanGTP-Impb inh; 40% of 1,000 active; IC50, µM; Purified YIC probe, intramolecular FRET ratio YFP/CFP;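 active = fitted half-maximal inhibitory concentration no more than tenfold above the top dose tested; inconclusive = flat fit with 30 to 70% activity, or poor fit; inactive = half-maximal concentration beyond tenfold above the top dose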
* marks the source's active call; other numbers are inactive results; ? = inconclusive; . = no result shown. Compounds with a hit are over-represented: about 2.1% of the library has one in this group of screens.

SMILES	Runt-SMMHC FRET	Runt-CBFb FRET	TbHK1 inh	RanGTP-Impb inh	Hck Nef HTS	p97 inhibitor	YIC FRET counter
CC(C)(C)OC(=O)CNC(=O)c1[nH]cnc1C(=O)NC(c1ccccc1)c1ccccc1	.	.	.	3	.	.	.
COc1cc(C2C3CN(C)CC=C3C(C#N)=C(N)C2(C#N)C#N)ccc1OC(C)C (configuration not stated)	39	88*	-4	39*	6	6	3.3*
COc1ccc(C(=O)NCCNc2nc3c(C)cccc3cc2C#N)cc1	.	.	.	36*	.	.	18*
CCN(c1ccccc1)S(=O)(=O)c1cccc(C(=O)Nc2ccc(C)cn2)c1	.	.	.	2	.	.	.
N#CC1=C(N)SC(N)=C(C#N)C1c1cccc(O)c1	32	23	-11	22*	4	9	>50
COc1ccc(CCC(=O)NNC(=O)c2ccc(F)cc2)cc1	.	.	.	1	.	.	.
O=C(CNS(=O)(=O)c1ccc(Br)cc1)NCc1ccncc1	.	.	.	-3	.	.	.
COc1ccc(N=Cc2cc(Cc3ccccc3Cl)cc([N+](=O)[O-])c2O)cc1OC	-15	-6	-1	16*	25	0	>50
CCOCCCNC(=O)NC(=O)CN1CCN(S(=O)(=O)c2ccc3c(c2)OCCO3)CC1	2	1	0	19*	-9	3	>50
Cc1cc2oc(=O)cc(CN3CCOCC3)c2cc1C(C)C	.	.	.	1	.	.	.
Cc1c(NC2=CC(=O)CCC2)c(=O)n(-c2ccccc2)n1C	3	2	-4	18*	-2	5	>50
C[C@H](O)c1[nH]c2cc(F)ccc2c1[C@H](C)O	.	.	.	18*	.	.	>50
Cc1ccc(Cn2c(=N)c(C(=O)NCCN3CCOCC3)cc3c(=O)n4ccccc4nc32)cc1	.	.	.	-1	.	.	.
O=C(Cn1c(=O)c2cccn2c2cccnc21)NCCCN1CCN(c2ccc(F)cc2)CC1	.	.	.	32*	.	.	>50
Oc1ccc(/C=N\Nc2cc(N3CCOCC3)nc(N3CCOCC3)n2)c(O)c1	-4	-1	-49	4	-2	11	.
O=c1c2ccccc2sc2ccc(C#CC3(O)CCCCC3)cc12	.	.	.	30*	.	.	22*
CCOC(=O)c1c(S(=O)(=O)NCC(=O)NCc2cccc(C)c2)c(C)n(C)c1C	.	.	.	-2	.	.	.
Nc1nc(N2CCOCC2)nc(N(c2ccccc2)c2ccccc2)n1	1	2	-7	21*	3	4	>50
CN(C)C(=O)COc1ccc2ccc(=O)oc2c1	0	0	-15	-2	2	3	.
Cn1c(C(=O)N2CCN(C(=O)c3ccco3)CC2)cc2c(=O)n3ccccc3nc21	45	20	-22	3	25	6	.
COc1cccc(NC(=O)CN(C)C(=O)/C=C/c2ccc3ccccc3n2)c1	.	.	.	7	.	.	.
COc1ccccc1C(=O)Nc1ccnn1C1CCN(Cc2ccc3nonc3c2)CC1	.	.	.	3	.	.	.
Cc1cc(=O)oc2c(C)c(OCC(=O)NCCCN3CCOCC3)ccc12	.	.	.	2	.	.	.
O=C(O)c1cccc(Nc2c3ccccc3nc3ccccc23)c1	.	.	.	20*	.	.	>50
CCOC(=O)/C(C#N)=C1/C=Nc2ccccc2N1	-33	-8	-8	27*	-5	-13	>26
SMILES	Runt-SMMHC FRET	Runt-CBFb FRET	TbHK1 inh	RanGTP-Impb inh	Hck Nef HTS	p97 inhibitor	YIC FRET counter
O=C(Cn1nnc(-c2ccncc2)n1)NCCc1ccccc1	-4	0	1	18*	1	8	>50
COc1ccc(OC)c(/C=C/C(=O)N2C(=O)c3cccc(N)c3C2=O)c1	79	-36	-10	7	-1	-1	.
COc1cc2c(cc1OC)CN(Cc1cc(=O)oc3cc(C)c(Cl)cc13)CC2	-41	-18	13	23*	7	7	>50
CCn1c(SCC(=O)NCCc2ccccc2)nc2sc3c(c2c1=O)CCN(C)C3	10	6	-37	6	10	3	.
O=C(c1ccc(=O)[nH]c1)N1CCN(S(=O)(=O)c2ccccc2)CC1	.	.	.	-1	.	.	.
CC(C)c1ccccc1NC(=O)C1C2C=CC(C2)C1C(=O)O (configuration not stated)	.	.	.	24*	.	.	>50
Cc1ccccc1-n1cnc2cc(NCc3cccs3)ccc21	6	0	-4	22*	1	2	>50
COc1ccc(CCn2c(=N)c(C(=O)NCC3CCCO3)cc3c(=O)n4cccc(C)c4nc32)cc1 (configuration not stated)	.	.	.	29*	.	.	14*
C=CCN1C(=O)/C(=C\c2ccc(OC(=O)c3ccco3)c(OC)c2)SC1=S	-8	-5	-16	19*	-31	2	>50
CCCCCN(C(=O)CCC(=O)OCC(=O)N1CCC(C)CC1)c1c(N)n(CCCC)c(=O)[nH]c1=O	.	.	.	-3	.	.	.
COc1ccccc1C#Cc1ccc2c(=O)c3ccccc3n(C)c2c1	.	.	.	40*	.	.	0.72*
COc1ccc2c(CC#N)c[nH]c2c1	-6	-1	2	31*	1	4	>50
CC1=NN(C(=O)Cn2nc([N+](=O)[O-])cc2C)C(O)(C(F)(F)F)C1 (configuration not stated)	-1	0	30	18*	3	6	>50
CC1CN(C(=O)N2CCCCC2)CCN1C(=O)N1CCCCC1 (configuration not stated)	0	-3	-6	2	22	2	.
CCOC(=O)/C(=N\Nc1ncnc2ccccc12)c1ccc(C)cc1	.	.	.	5	.	.	.
Cc1cc([N+](=O)[O-])nn1CC(=O)N1N=C(C(F)F)CC1(O)C(F)F (configuration not stated)	-2	-2	-8	-2	3	-2	.
N#Cc1ccccc1NC(=O)C1CC(=O)N(c2ccc3c4c(cccc24)CC3)C1 (configuration not stated)	2	-1	29	22*	3	-2	>50
Cc1c(C#N)c(NC(=O)CCl)n(Cc2ccccc2)c1C	0	-3	1	23*	22	7	>50
Cc1cc(=O)oc(C)c1C(=O)Nc1ccc2nsnc2c1	3	-2	-15	3	1	3	.
COc1cccc(CN2CC(C(=O)N3CCN(C(C)C)CC3)CCC2=O)c1 (configuration not stated)	.	.	.	6	.	.	.
COc1ccc2c(c1OC)C(=O)N(c1ccc(C)cc1)C2=O	0	1	-6	5	13	2	.

Source: PubChem
